Legend:
[1] = target: Histone deacetylase; assay: Inhibition of HDAC in human HeLa cell nuclear extract using Fluor de Lys as substrate incubated with compound for 30 mins by microtiter-plate reading flourimeter analysis; format: protein assay
[2] = system: C2C12; assay: Induction of RUNX transcriptional activation in mouse C2C12-6xOSE2 cells at 1 uM after 24 hrs by luciferase reporter assay relative to FGF-2; format: functional
Summary of the method: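 C2C12-6xOSE stable cells grown in DMEM with 10% FBS at 37°C, 5% CO2. Seeded at 1 × 10^4 cells/well; next day treated with compound or FGF-2 (1 µM each). After 24 h, luciferase measured with Bright-Glo. Activity expressed as percent of the FGF-2 positive-control response.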

[3] = Growth inhibition of human PC3 cells after 5 days by sulforhodamine B assay; format: functional; details: PC-3, 120 h
[4] = system: MDA-MB-231; assay: Growth inhibition of human MDA-MB-231 cells after 5 days by sulforhodamine B assay; format: functional; details: MDA-MB-231, 120 h
[5] = system: ACHN; assay: Growth inhibition of human ACHN cells after 5 days by sulforhodamine B assay; format: functional; details: 120 h
[6] = Growth inhibition of human HCT15 cells after 5 days by sulforhodamine B assay; format: functional; details: HCT-15, 120 h
[7] = system: NCI-H23; assay: Growth inhibition of human NCI-H23 cells after 5 days by sulforhodamine B assay; format: functional; details: NCI-H23, 120 h
[8] = Growth inhibition of human NUGC3 cells after 5 days by sulforhodamine B assay; format: functional; details: NUGC-3, 120 h
[9] = system: HEK293; assay: Induction of myc-tagged RUNX3 acetylation in human HEK293 cells assessed as acetylated RUNX3 level at 1 uM after 24 hrs by immunoprecipitation analysis relative to TSA; format: functional
Summary of the method: (§1)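 HEK293 cells (DMEM, 10% FBS) transfected with myc-RUNX3 vector using Lipofectamine 2000. Next day treated at 1 µM for 24 h. Lysates (HEPES pH 7.5, NP-40 buffer) immunoprecipitated with anti-myc antibody and protein G beads at 4°C. Immunoprecipitates western-blotted with anti-acetylated lysine antibody; relative acetylated RUNX3 quantified.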

[10] = system: HEK293; assay: Induction of myc-tagged RUNX3 acetylation in human HEK293 cells assessed as RUNX3 level at 1 uM after 24 hrs by immunoprecipitation analysis relative to TSA; format: functional; summary of the method: as §1
[11] = Metabolic stability in mouse liver microsomes assessed as compound remaining at 1 uM after 30 mins by LC-ESI/MS/MS analysis in absence of NADPH; format: ADME; details: read-out: Stability
Summary of the method: (§2)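 Compound at 1 µM incubated in triplicate with pooled mouse liver microsomes (0.5 mg/ml final) in 0.1 M potassium phosphate, pH 7.4, at 37°C, with or without 1 mM NADPH. Reactions stopped at 0 and 30 min with ice-cold acetonitrile containing internal standard. After centrifugation, supernatant analyzed by LC-ESI/MS/MS; percent remaining from analyte/IS peak-area ratios. Buspirone served as positive control.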

[12] = Metabolic stability in mouse liver microsomes assessed as compound remaining at 1 uM after 30 mins byLC-ESI/MS/MS analysis in presence of NADPH; format: ADME; details: read-out: Stability; summary of the method: as §2
[13] = system: NCI-H460; assay: Induction of RUNX3 mRNA expression in human NCI-H460 cells after 24 hrs by RT-PCR analysis; format: functional, cell-based
Summary of the method: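 NCI-H460 cells in RPMI1640 with 10% FBS were plated and treated the following day. After 24 h, total RNA extracted and 1 µg reverse-transcribed. RUNX3 cDNA amplified with specific primers, run on a 1.5% agarose gel and stained with ethidium bromide. GAPDH served as internal control; SNU16 gastric cells served as positive-control line.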

[14] = Metabolic stability in rat liver microsomes assessed as compound remaining at 1 uM after 60 mins by LC-ESI/MS/MS analysis in absence of NADPH; format: ADME; details: read-out: Stability
Summary of the method: (§3)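 Rat or human liver microsomes (0.5 mg/ml) incubated with test compound (1 µM) at 37°C for 60 min, with or without NADPH or UDPGA cofactor, n = 2–3. Percent parent remaining quantified by LC-ESI/MS/MS.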

[15] = Metabolic stability in rat liver microsomes assessed as compound remaining at 1 uM after 60 mins byLC-ESI/MS/MS analysis in presence of NADPH; format: ADME; details: read-out: Stability; summary of the method: as §3
[16] = Metabolic stability in rat liver microsomes assessed as compound remaining at 1 uM after 60 mins by LC-ESI/MS/MS analysis in absence of UDPGA; format: ADME; details: read-out: Stability; summary of the method: as §3
[17] = Metabolic stability in rat liver microsomes assessed as compound remaining at 1 uM after 60 mins by LC-ESI/MS/MS analysis in presence of UDPGA; format: ADME; details: read-out: Stability; summary of the method: as §3
[18] = Metabolic stability in human liver microsomes assessed as compound remaining at 1 uM after 60 mins by LC-ESI/MS/MS analysis in absence of NADPH; format: ADME; details: read-out: Stability; summary of the method: as §3
[19] = Metabolic stability in human liver microsomes assessed as compound remaining at 1 uM after 60 mins byLC-ESI/MS/MS analysis in presence of NADPH; format: ADME; details: read-out: Stability; summary of the method: as §3
[20] = Metabolic stability in human liver microsomes assessed as compound remaining at 1 uM after 60 mins by LC-ESI/MS/MS analysis in absence of UDPGA; format: ADME; details: read-out: Stability; summary of the method: as §3
[21] = Metabolic stability in human liver microsomes assessed as compound remaining at 1 uM after 60 mins byLC-ESI/MS/MS analysis in presence of UDPGA; format: ADME; details: read-out: Stability; summary of the method: as §3
[22] = AUC(0 to infinity) in Sprague-Dawley rat at 2 mg/kg, iv by LC-MS/MS analysis; format: ADME, organism-based; design: time infinity, dose 2 mg/kg, route intravenous; details: plasma
[23] = Clearance in Sprague-Dawley rat at 2 mg/kg, iv by LC-MS/MS analysis; format: ADME, organism-based; design: dose 2 mg/kg, route intravenous; details: in vivo
Summary of the method: (§4)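 Specific pathogen-free male SD rats (10 weeks, 298–315 g), n = 3 per route, single dose 2 mg/kg i.v. or 10 mg/kg p.o. Oral vehicle DMAC/Vitamin E TPGS 80/25% solutol HS 15 (10/10/80); dosing volumes 5 (i.v.) and 10 ml/kg (p.o.). Plasma precipitated with acetonitrile containing carbamazepine internal standard, LC-MS/MS. Noncompartmental analysis of mean profiles; linear-trapezoidal AUC (oral 0–5 h, i.v. to infinity).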

[24] = Volume of distribution at steady state in Sprague-Dawley rat at 2 mg/kg, iv by LC-MS/MS analysis; format: ADME, organism-based; design: dose 2 mg/kg, route intravenous; details: in vivo, read-out: Vdss; summary of the method: as §4
[25] = Terminal half life in Sprague-Dawley rat at 2 mg/kg, iv by LC-MS/MS analysis; format: ADME, organism-based; design: dose 2 mg/kg, route intravenous; details: in vivo, read-out: beta t1/2 (converted); summary of the method: as §4
[26] = Tmax in Sprague-Dawley rat at 10 mg/kg, po by LC-MS/MS analysis; format: ADME, organism-based; design: dose 10 mg/kg, route oral; details: in vivo; summary of the method: as §4
[27] = Cmax in Sprague-Dawley rat at 10 mg/kg, po by LC-MS/MS analysis; format: ADME, organism-based; design: dose 10 mg/kg, route oral; details: in vivo; summary of the method: as §4
[28] = AUC (0 to 5 hrs) in Sprague-Dawley rat at 10 mg/kg, po by LC-MS/MS analysis; format: ADME, organism-based; design: dose 10 mg/kg, route oral; details: plasma; summary of the method: as §4
[29] = Terminal half life in Sprague-Dawley rat at 10 mg/kg, po by LC-MS/MS analysis; format: ADME, organism-based; design: dose 10 mg/kg, route oral; details: in vivo, read-out: beta t1/2 (converted); summary of the method: as §4
[30] = Oral bioavailability in Sprague-Dawley rat at 10 mg/kg by LC-MS/MS analysis; format: ADME, organism-based; details: in vivo; summary of the method: as §4
[31] = system: NCI-H460; assay: Antitumor activity against human NCI-H460 cells xenografted in BALB/c nude mouse assessed as reduction in tumor weight at 20 mg/kg, po administered daily for 2 weeks measured every 2 or 3 days for 14 days; format: functional
Summary of the method: (§5)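 Female SPF BALB/c nude mice, 6 weeks old, injected subcutaneously in the flank with NCI-H460 cells (3 × 10^7/animal). At tumor volume 50–80 mm3, randomized four per group. Dosed orally at 20 mg/kg in 10% DMAC/10% Tween 80 in saline, daily for two weeks, versus vehicle control. Tumor length and width measured by caliper three times weekly; body weight monitored.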

[32] = system: Mus musculus; assay: Toxicity against BALB/c nude mouse xenografted with human NCI-H460 cells assessed as body weight loss at 20 mg/kg, po administered daily for 2 weeks; format: organism-based; design: dose 20 mg/kg, route oral; details: in vivo, 336 h; summary of the method: as §5
[33] = Retention time of the compound by HPLC analysis; format: physicochemical

Row | SMILES | IC50 [1] [nM] | GI50 [4] [nM] | GI50 [5] [nM] | GI50 [7] [nM] | remaining at 0.5 h, 1 µM [11] [%] | remaining at 0.5 h, 1 µM [12] [%] | Retention_time [33] [min] | Activity [2] [%] | GI50 [3] [nM] | GI50 [6] [nM] | GI50 [8] [nM] | fold change (FC) [9] | fold change (FC) [10] | also measured
1 | COc1cccc(Cn2cccc(/C=C/C(=O)NO)c2=O)c1 | 150 | 3180 | 1260 | 2690 | 98.6 | 61.5 | – | 200 | 1820 | 2600 | 1690 | 17 | 2 | –
2 | O=C(CCC1=CCN(Cc2ccc(Br)cc2)C1=O)NO | – | – | – | – | – | – | – | – | – | – | – | – | – | inhibition in vivo at 20 mg/kg [31]: 37.9%
3 | CCOc1ccc(CCn2cccc(/C=C/C(=O)NO)c2=O)cc1 | 70 | 2050 | 2340 | 1050 | 105 | 59.6 | – | 119.5 | 140 | 1000 | 1280 | 0.2 | 0.8 | –
4 | O=C(/C=C/c1cccn(CCCc2cccc(Br)c2)c1=O)NO | 100 | 1850 | 740 | 1220 | 96.7 | 20.7 | – | 100.8 | 1260 | 1160 | 1200 | 0.4 | 0.7 | –

Further lines, with some results ahead:

Row | IC50 [1] [nM] | GI50 [4] [nM] | GI50 [5] [nM] | GI50 [7] [nM] | remaining at 0.5 h, 1 µM [11] [%] | remaining at 0.5 h, 1 µM [12] [%] | Retention_time [33] [min] | SMILES | Activity [2] [%] | GI50 [3] [nM] | GI50 [6] [nM] | GI50 [8] [nM] | fold change (FC) [9] | fold change (FC) [10] | also measured
5 | 30 | 100 | 250 | 130 | 100 | 90.3 | 9.606 | O=C(/C=C/c1cccn(Cc2ccc3ccccc3n2)c1=O)NO | 687.5 | 490 | 380 | 710 | 77.5 | 29.3 | Activity [13]: Dose-dependent effect; remaining at 1 h, 1 µM [14]: 92%; remaining at 1 h, 1 µM [15]: 83.5%; remaining at 1 h, 1 µM [16]: 88.9%; remaining at 1 h, 1 µM [17]: 72.4%; remaining at 1 h, 1 µM [18]: 74.7%; remaining at 1 h, 1 µM [19]: 75.5%; remaining at 1 h, 1 µM [20]: 95.2%; remaining at 1 h, 1 µM [21]: 99.7%; AUC(0-inf) [22]: 354 ng·h/mL; clearance [23]: 93.3 mL/min/kg; Vd [24]: 14 L/kg; half-life [25]: 4.4 h; Tmax [26]: 0.67 h; Cmax [27]: 142 ng/mL; AUC(0-t) at 4 h [28]: 863 ng·h/mL; half-life [29]: 10.3 h; bioavailability [30]: 48.7%; inhibition in vivo at 20 mg/kg [31]: 45.7%; Activity [32]: Non-toxic
6 | 30 | 720 | 760 | 870 | 110 | 88.4 | 11.335 | COc1cccc(CCCn2cccc(/C=C/C(=O)NO)c2=O)c1 | 142.1 | 700 | 1590 | 1050 | 0.8 | 1.1 | remaining at 1 h, 1 µM [14]: 116%; remaining at 1 h, 1 µM [15]: 72.7%; remaining at 1 h, 1 µM [16]: 81.3%; remaining at 1 h, 1 µM [17]: 45.7%
7 | 50 | 560 | 320 | 460 | 104 | 31.5 | 12.367 | CCOc1ccccc1CCCn1cccc(/C=C/C(=O)NO)c1=O | 105.5 | 180 | 660 | 470 | 37.2 | 13.7 | –
